Jurkat NFkB inh – inhibitors of the PMA/ionomycin-induced NF-kB reporter in Jurkat cells; PMA/ionomycin-induced NF-kB luciferase reporter, luminescence; hit rate 0.53% among 330,000; inhibition, % at 4 µM; in the data active = inhibition above about 50%
UPR CHOP act – activators of apoptotic arm of unfolded protein response (CHOP). CHO-CHOP luciferase reporter, UPR activation, luminescence; percent of tunicamycin response over DMSO baseline. activation, % at 10 µM. hit rate 0.34% among 330,000. AID 449763;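 active = at 10 µM dose, activation of 40% or more, normalized to positive control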;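 also: 100% = tunicamycin at 10 µg/mL and 0% = DMSO alone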
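Material: CHO-CHOP cells, stable luciferase reporter of PERK-eIF2a-CHOP signalling; quantity: 500 reporter cells seeded per well; buffer or medium: F12 medium containing 10% fetal bovine serum; compound: one dose, 10 µM in 0.5% DMSO; incubation: 6 h compound treatment, 37 °C; measured by: Steady-Glo luciferase luminescence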
CHOP inh – blocks CHOP induction under ER stress | CHO-K1 CHOP-promoter luciferase, tunicamycin-induced, 15-18 h | inhibition, % at 10 µM | hit rate 3.8% among 220,000;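 active = compounds that reduced the stress-induced luciferase reporter signal by more than about 70% of percent inhibition, limit read from the data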;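 also: 0% = tunicamycin plus vehicle and 100% = wells without tunicamycin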
UPR XBP1 act – adaptive UPR (XBP1) activation; CHO-XBP1 luciferase reporter, IRE1-XBP1 UPR activation, luminescence; percent of tunicamycin response, DMSO as zero; activation, % at 20 µM; hit rate 0.33% among 330,000; AID 463104;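 active = versus positive control, 20 µM dose yields 30% or more activation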;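 also: 100% = tunicamycin at 10 µg/mL and 0% = DMSO only wells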
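Material: CHO-XBP1 cells stably carrying IRE1-XBP1-driven luciferase reporter / Amount: 1000 cells per well / Compound: 20 µM, 1% DMSO / Times: 6 h treatment, 37 °C / Detection: luciferase luminescence / Measure: % activation of reporter signal versus tunicamycin and DMSO controls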
697 NFkB inh – lowers PMA/ionomycin-induced NF-kB signal in 697 B cells; inhibition, % at 4 µM; 697 B-cell NF-kB luciferase reporter, 16 h; hit rate 0.33% among 330,000; in the data active = inhibition above about 35%
CHOP inh conf – confirmation of CHOP induction inhibitors; inhibition, % at 10 µM; CHO-CHOP promoter luciferase reporter, tunicamycin-induced, luminescence; hit rate 45% among 2,100; AID 504437; shares compounds with CHOP inh;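 active = mean of three repeat readings of reporter signal inhibition above a set limit, cut at about 70% in these data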;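 also: 0% = tunicamycin plus vehicle and 100% = wells lacking tunicamycin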
Starred values were filed as active, the others as inactive; . = not tested or not shown. Many of the other results were omitted from the sample, so hits are more common in it than they were.

SMILES | Jurkat NFkB inh | UPR CHOP act | CHOP inh | UPR XBP1 act | 697 NFkB inh | CHOP inh conf
Cc1ccc(C(=O)NNC(=O)CSc2nnc3c(n2)[nH]c2ccc(C)cc23)cc1 | -32.3 | -1.3 | 104.2* | -0.8 | 9.7 | 12.7
C#CCSc1nncn1C(=O)/C=C/c1ccccc1 | -7.7 | 5.4 | 105.0* | 1.0 | -7.0 | -7.9
Cc1nnc(NC(=O)CSc2nc3ccccc3o2)s1 | 4.4 | -2.1 | 13.7 | -2.6 | 2.5 | .
Cc1nn(-c2ccccc2)c(N)c1N=Nc1ccc2ccccc2c1 | -77.2 | 1.1 | 7.1 | 2.9 | -85.8 | .
COc1ccc2sc3c(=O)[nH]c4ccccc4c3c2c1 | 2.5 | -1.2 | 97.2* | 1.0 | -41.6 | 45.7
O=c1/c(=C\c2cccc(O)c2)sc2nc(-c3ccccc3)c(-c3ccccc3)n12 | -12.9 | 2.0 | 99.5* | 0.2 | 0.9 | 21.0
CCOC(=O)/C=C/C(=O)Nc1cccc([N+](=O)[O-])c1 | 2.9 | 1.2 | 47.9 | -10.2 | 8.2 | .
O=C(CCc1ccccc1)NC(=S)Nc1cccc(C(=O)O)c1 | -0.8 | -4.5 | . | -10.3 | -57.3 | .
Fc1ccc(-c2nnc(-c3ccc(Cl)cc3)o2)cc1 | -126.8 | 5.7 | 17.2 | 1.3 | -161.9 | .
COc1cc2cnc(C3=CCCCC3)cc2cc1OC | 10.7 | 1.3 | . | 10.8 | -0.2 | .
CNC(=O)c1c(NC(=O)c2cc(-c3cc(C)c(C)cc3O)n[nH]2)sc2c1CCCC2 | -1.9 | 16.8 | 102.7* | 50.2* | 6.5 | -5.7
COc1cc(/C(C)=N/NC(=S)NC(C)C)cc(OC)c1OC | 5.3 | 2.2 | -9.9 | 2.4 | 2.2 | .
COc1ccc(CCCNC(=O)C2CCC(=O)N(CCc3cccc(F)c3)C2)cc1 (centres undefined) | 7.6 | 0.2 | . | -1.5 | 13.3 | .
CCOCCOC(=O)c1[nH]c2c(c1C)C(=O)CC(c1cc(OC)c(OC)c(OC)c1)C2 (centres undefined) | 17.6 | 3.5 | . | -3.4 | -19.0 | .
N=C1S/C(=C\c2cn[nH]c2-c2ccc(F)cc2)C(=O)N1c1ccccc1F | -52.4 | 5.7 | 102.8* | -0.9 | -173.5 | 42.9
CSc1ccccc1NC(=O)CN1CCN(Cc2ccccc2)CC1 | -1.6 | 0.2 | 8.2 | 1.1 | -10.6 | .
CCOC(=O)c1cnc(-n2nc(C)cc2C)nc1Nc1ccc(O)cc1 | 20.7 | -5.8 | 103.9* | -4.3 | -68.5 | 110.4*
CCOc1ccc(NCc2cc3c(C(C)(C)C)nn(-c4ccccc4)c3[nH]c2=O)cc1 | -1.9 | 4.1 | 59.2 | 9.8 | -14.9 | .
OC(CNCCc1ccc(C(F)(F)F)cc1)COc1ccc2ccccc2c1 (centres undefined) | -10.9 | 0.4 | 108.5* | -0.4 | -11.1 | 123.2*
COc1cc(N=c2ssnc2Cl)cc(OC)c1 | 6.7 | 3.1 | 105.7* | 0.1 | -5.9 | 19.5
O=c1[nH]cnc2scc(-c3ccc(-c4ccccc4)cc3)c12 | . | . | 96.2* | . | . | -3.2
O=C(c1ccccc1)c1nn(-c2ccc(Cl)cc2)cc1C(=O)c1cc2ccccc2oc1=O | 6.2 | 0.7 | 5.5 | 1.3 | -16.1 | .
CCOc1ccccc1N1CCN(S(=O)(=O)c2ccc3c4c(cccc24)C(=O)N3)CC1 | -13.1 | -1.1 | 98.9* | -1.4 | -4.7 | 9.1
S=C(NCCC(c1ccccc1)c1ccccc1)Nc1ccccc1Cl | -16.3 | 0.7 | -0.7 | -2.4 | -2.2 | .
Cc1ccccc1-c1nc(S(=O)(=O)c2ccccc2)c(NCCCN2CCOCC2)o1 | -19.5 | -0.1 | . | -0.4 | -1.8 | .
C=CCN1C(=O)/C(=C/c2ccc(OC(C)=O)c(OCC)c2[N+](=O)[O-])SC1=S | . | . | 100.5* | . | . | 113.9*
O=c1nc(SCc2c(F)cccc2Cl)nc(-c2ccc(Cl)cc2)[nH]1 | 11.2 | -1.4 | 100.9* | -0.1 | 11.8 | 9.7
O=C(NC(NC(=S)Nc1cccc(C(=O)O)c1)C(Cl)(Cl)Cl)OCc1ccccc1 (centres undefined) | 13.0 | 1.2 | -4.7 | -2.6 | 15.1 | .
O=C(CSc1ccc2nnc(-c3cccc(F)c3)n2n1)N1CCCc2ccccc21 | -0.9 | 0.4 | 105.0* | 1.3 | -33.0 | 33.0

Source: PubChem BioAssay
